From ChEMBL document CHEMBL5120755, “A new strategy for hit generation: Novel in cellulo active inhibitors of CYP121A1 from Mycobacterium tuberculosis via a combined X-ray crystallographic and phenotypic screening approach (XP screen)” (Eur J Med Chem, 2022)

Experiments:
[1] = Inhibition of Mycobacterium tuberculosis CYP121A1 mediated cYY conversion to mycocyclosin assessed as fold change in cYY level at 100 uM incubated for 2 hrs in the presence of NADPH by LC-MS activity assay relative to clotrimazole; format: ADME; settings: recombinant enzyme
[2] = Binding affinity to Mycobacterium tuberculosis CYP121A1 expressed in Escherichia coli HMS174 (DE3) assessed as thermal stability by measuring increase in melting temperature at 1mM by SYPRO orange dye based differential scanning fluorimetry assay; settings: 1000 µM
Method in brief: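 Protein at 5 μM in 100 mM potassium phosphate pH 6.9 with 2.5× Sypro Orange. Ligand 1 mM final, 4% DMSO-d6. Scanned 25–95 °C in 0.5 °C steps of 30 s. Positive Tm shifts repeated in triplicate and averaged over four runs.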

[3] = Inhibition of cYY binding to Mycobacterium tuberculosis CYP121A1 expressed in Escherichia coli HMS174 (DE3) assessed as dissociation constant of cYY preincubated with compound followed by substrate addition by competitive UV-visible spectroscopic analysis; format: ADME
Method in brief: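 CYP121A1 at 5 μM. […] UV-vis difference spectra processed as for direct titrations and fitted to the Hill equation for Kd.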

[4] = tested on: Mycobacterium tuberculosis; test: Antimycobacterial activity against Mycobacterium tuberculosis H37Rv assessed as inhibition of bacterial growth in presence of middlebrook 7H9/ADC/tyloxapol/glycerol medium measured for 1 week by resazurin based colorimetric assay; format: functional; settings: 168 h, time 1 weeks
Method in brief: (§1)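 Mtb H37Rv grown in 7H9 with 10% ADC, 0.05% tyloxapol, 0.02% glycerol to OD600 ~1, then pre-adapted 8 days at 37 °C in the test medium (c7H9, 7H9-Low BSA or MMM-Ch). DMSO stocks serially diluted, 400 to 0.78 μM, about 10^5 CFU per well. Incubated at 37 °C for 1 week (c7H9, Low BSA) or 2 weeks (MMM-Ch). 0.02% resazurin added for 1 day more. MIC90 read visually as lowest concentration with no colour change.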

[5] = tested on: Mycobacterium tuberculosis; test: Antimycobacterial activity against Mycobacterium tuberculosis H37Rv assessed as inhibition of bacterial growth in presence of middlebrook 7H9/BSAADN//tyloxapol/glycerol medium measured for 1 week by resazurin based colorimetric assay; format: functional; settings: 168 h, time 1 weeks; method in brief: as §1
[6] = tested on: Mycobacterium tuberculosis; test: Antimycobacterial activity against Mycobacterium tuberculosis H37Rv assessed as inhibition of bacterial growth in presence of Mycobacterial minimal medium with cholesterol measured for 2 weeks by resazurin based colorimetric assay; format: functional; settings: 336 h; method in brief: as §1
[7] = Binding affinity to Mycobacterium tuberculosis CYP121A1 expressed in Escherichia coli HMS174 (DE3) assessed as dissociation constant by isothermal titration calorimetry; format: ADME
Method in brief: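 Untagged His-purified CYP121A1 at 50 μM in 50 mM Tris-HCl, 1 mM EDTA, pH 7.2, with 10% DMSO-d6. Ligand at 0.5 or 2.5 mM final. One 0.2 μL injection discarded, then 19 injections of 2 μL at 120 s intervals, 25 °C. Ligand-into-buffer heats subtracted. One-site fit, N fixed at 1 for weak binders or left free.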

## Brc1ccc2c(c1)N(c1nccc(CCc3c[nH]c4ccccc34)n1)CCO2
[1]
  fold change (FC): 0.3

## Oc1ccc2[nH]cc(CCc3ccnc(N4CCOCC4)n3)c2c1
[2]
  deltaTm: 0.5 °C
[1]
  fold change (FC): 3.5

## c1ccc2c(c1)OCCN2c1nccc(CCc2c[nH]c3ccccc23)n1
[1]
  fold change (FC): 0.1
[3]
  Kd: 17.5 µM

## FC(F)(F)Oc1ccc2[nH]cc(CCc3ccncc3)c2c1
[1]
  fold change (FC): 1.2

## c1ccc2c(CCc3nc4c(c(N5CC6CCC(C5)O6)n3)CNC4)c[nH]c2c1
[2]
  deltaTm: 2.4 °C

## COC1CN(c2nccc(CCc3c[nH]c4ccccc34)n2)C1
[1]
  fold change (FC): 1.2

## c1ccc2c(CCc3ccnc(N4CCOCC4)n3)c[nH]c2c1
[1]
  fold change (FC): 4.7
[3]
  Kd: 25.2 µM

## Cn1cc(CCc2ccnc(N3CCOCC3)n2)c2ccccc21
[1]
  fold change (FC): 2.1

## Brc1ccc2[nH]cc(CCc3ccnc(N4CCOCC4)n3)c2c1
[1]
  fold change (FC): 3.8

## FC(F)(F)Oc1ccc2[nH]cc(CCc3ccnc(N4CCOCC4)n3)c2c1
[1]
  fold change (FC): 1.1

## c1ccc2c(CCc3ccnc(N4CCCOCC4)n3)c[nH]c2c1
[1]
  fold change (FC): 4.7

## N[C@H](Cc1c[nH]c2ccccc12)c1nc(-c2ccccc2)cs1
[4]
  MIC90: 40 µM
[5]
  MIC90: 40 µM
[6]
  MIC90: 40 µM

## COc1ccc2[nH]cc(CCc3ccncc3)c2c1
[1]
  fold change (FC): 1

## c1ccc2c(CCc3nc4c(c(N5CCOCC5)n3)CCNC4)c[nH]c2c1
[2]
  deltaTm: 1 °C
[1]
  fold change (FC): 1.3

## c1ccc2c(CCc3ccncn3)c[nH]c2c1
[2]
  deltaTm: 3.5 °C
[1]
  fold change (FC): 1.8

## Brc1ccc2[nH]cc(CCc3ccncc3)c2c1
[1]
  fold change (FC): 1.3

## Nc1[nH]nc(-c2ccc(O)cc2)c1-c1ccc(O)cc1
[2]
  deltaTm: 1 °C
[7]
  Kd: 20 µM

## N[C@H](Cc1c[nH]c2ccccc12)c1nc(-c2ccc(OC(F)(F)F)cc2)cs1
[4]
  MIC90: 40 µM
[5]
  MIC90: 40 µM
[6]
  MIC90: 40 µM

## c1ccc2c(CCc3nc4c(c(N5CCOCC5)n3)CNC4)c[nH]c2c1
[2]
  deltaTm: 3.5 °C
[1]
  fold change (FC): 4.1

## Fc1ccc2[nH]cc(CCc3ccncc3)c2c1
[1]
  fold change (FC): 3.5

## Fc1ccc2[nH]cc(CCc3ccnc(N4CCOCC4)n3)c2c1
[1]
  fold change (FC): 10.6

## N[C@H](Cc1c[nH]c2ccccc12)c1nc(-c2ccccn2)cs1
[4]
  MIC90: 40 µM
[5]
  MIC90: 40 µM
[6]
  MIC90: 40 µM

## c1ccc2c(CCc3ccncc3)c[nH]c2c1
[1]
  fold change (FC): 1.1

## COC1CN(c2nccc(CCc3c[nH]c4ccc(Br)cc34)n2)C1
[1]
  fold change (FC): 1.8

## Ic1ccc2[nH]cc(CCc3ccncc3)c2c1
[1]
  fold change (FC): 1.9

## Clc1ccc2[nH]cc(CCc3ccncc3)c2c1
[1]
  fold change (FC): 2.3
